The source made the active and inactive calls. How the calls were made is not given here.
Tests used:
[1] = Cytotoxicity against human HuH7 cells infected with Hepatitis C virus subtype 2a; format: cell-based, Huh-7
[2] = tested on: Hepatitis C virus; assay: Antiviral activity against Hepatitis C virus subtype 2a infected in human HuH7 cells; format: functional, organism-based, Hepacivirus hominis; conditions: genotype 2a, Huh-7
[3] = Cytotoxicity against human HuH7 cells infected with Hepatitis C virus subtype 1b; format: cell-based, Huh-7
[4] = tested on: Hepatitis C virus; assay: Antiviral activity against Hepatitis C virus subtype 1b infected in human HuH7 cells; format: functional, organism-based, Hepacivirus hominis; conditions: genotype 1b, Huh-7
[5] = tested on: Candida tropicalis; assay: Antifungal activity against Candida tropicalis after 48 hrs; format: functional, organism-based
[6] = tested on: Pichia kudriavzevii; assay: Antifungal activity against Candida crusei after 48 hrs; format: functional, organism-based
[7] = tested on: Candida parapsilosis; assay: Antifungal activity against Candida parapsilosis after 48 hrs; format: functional, organism-based
[8] = tested on: Candida albicans; assay: Antifungal activity against Candida albicans after 48 hrs; format: functional, organism-based
[9] = tested on: Pseudomonas aeruginosa; assay: Antibacterial activity against multi-resistant Pseudomonas aeruginosa A/16575 after 24 hrs; format: functional, organism-based
[10] = tested on: Escherichia coli; assay: Antibacterial activity against multi-resistant Escherichia coli C/16702 after 24 hrs; format: functional, organism-based
[11] = tested on: Staphylococcus haemolyticus; assay: Antibacterial activity against methicillin-resistant Staphylococcus haemolyticus A/16568 after 24 hrs; format: functional, organism-based
[12] = tested on: Staphylococcus aureus; assay: Antibacterial activity against methicillin-resistant Staphylococcus aureus MRSA 4591 after 24 hrs; format: functional, organism-based
[13] = tested on: Pseudomonas aeruginosa; assay: Antibacterial activity against Pseudomonas aeruginosa CCM 3955 after 24 hrs; format: functional, organism-based
[14] = tested on: Escherichia coli; assay: Antibacterial activity against Escherichia coli CCM 3954 after 24 hrs; format: functional, organism-based
[15] = tested on: Staphylococcus aureus; assay: Antibacterial activity against Staphylococcus aureus CCM 3953 after 24 hrs; format: functional, organism-based
[16] = tested on: Enterococcus faecalis; assay: Antibacterial activity against Enterococcus faecalis CCM 4224 after 24 hrs; format: functional, organism-based
[17] = Antiproliferative activity against human HeLaS3 cells after 72 hrs by XTT assay; format: functional, cell-based; conditions: HeLa S3, 72 h
How it was run: (§1)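 Antiproliferative test on HL-60 promyelocytic leukemia and HeLa S3 cervical carcinoma cells growing in liquid suspension.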

[18] = tested on: HL-60; assay: Antiproliferative activity against human HL60 cells after 72 hrs by XTT assay; format: functional, cell-based; conditions: HL-60, 72 h; how it was run: as §1
[19] = tested on: HepG2; assay: Antiproliferative activity against human HepG2 cells after 72 hrs by XTT assay; format: functional, cell-based; conditions: HepG2, 72 h
[20] = tested on: MRC5; assay: Cytostatic activity against human MRC5 cells after 72 hrs by MTT assay; format: ADME, cell-based; conditions: MRC5, 72 h
How it was run: (§2)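 IC50 is the concentration that cuts cell growth by 50%, read by quantitative metabolic MTT staining after a 3-day treatment. The resistant sublines were made by raising the concentration of the cytotoxic drug step by step. CEM-DNR-bulk (daunorubicin-selected) stably overexpresses mrp-1. K562-TAX (paclitaxel-selected) expresses only mdr-1. HCT116p53−/− carries null p53 alleles. BJ and MRC-5 are nonmalignant fibroblasts.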

[21] = tested on: BJ; assay: Cytostatic activity against human BJ cells after 72 hrs by MTT assay; format: ADME, cell-based; how it was run: as §2
[22] = tested on: HCT-116; assay: Cytostatic activity against p53-deficient human HCT116 cells after 72 hrs by MTT assay; format: functional, cell-based; conditions: HCT-116, 72 h; how it was run: as §2
[23] = tested on: HCT-116; assay: Cytostatic activity against human HCT116 cells after 72 hrs by MTT assay; format: functional, cell-based; conditions: HCT-116, 72 h; how it was run: as §2
[24] = tested on: A549; assay: Cytostatic activity against human A549 cells after 72 hrs by MTT assay; format: functional, cell-based; conditions: A549, 72 h; how it was run: as §2
[25] = tested on: K562; assay: Cytostatic activity against paclitaxel-resistant human K562 cells after 72 hrs by MTT assay; format: functional, cell-based; conditions: K562, 72 h; how it was run: as §2
[26] = tested on: K562; assay: Cytostatic activity against human K562 cells after 72 hrs by MTT assay; format: functional, cell-based; conditions: K562, 72 h; how it was run: as §2
[27] = Cytostatic activity against human CEM-DNR-bulk cells after 72 hrs by MTT assay; format: functional, cell-based; how it was run: as §2
[28] = tested on: CCRF-CEM; assay: Cytostatic activity against human CCRF-CEM cells after 72 hrs by MTT assay; format: functional, cell-based; how it was run: as §2

Row | SMILES | CC50 [3] [µM] | EC50 [4] [µM] | Activity [5] | Activity [6] | Activity [7] | Activity [8] | Activity [9] | Activity [10] | Activity [11] | Activity [12] | Activity [13] | Activity [14] | Activity [15] | Activity [16] | IC50 [17] [µM] | IC50 [20] [µM] | IC50 [21] [µM] | IC50 [22] [µM] | IC50 [23] [µM] | IC50 [24] [µM] | further results
1 | COc1nc(N)nc2c1c(-c1ccccc1)cn2[C@@H]1O[C@H](CO)[C@@H](O)[C@H]1O | > 44 | > 44 | inactive | inactive | inactive | inactive | inactive | inactive | inactive | inactive | inactive | inactive | inactive | inactive | > 20 | > 100 | > 100 | > 20 | > 20 | > 20 | CC50 [1]: > 44 µM; EC50 [2]: > 44 µM; IC50 [18]: > 20 µM; IC50 [19]: > 20 µM; IC50 [25]: > 20 µM; IC50 [26]: > 20 µM; IC50 [27]: > 20 µM; IC50 [28]: > 20 µM
2 | Cc1ncnc2c1c(I)cn2[C@@H]1O[C@H](CO)[C@@H](O)[C@H]1O | 20.9 | 2.16 | inactive | inactive | inactive | inactive | inactive | inactive | inactive | inactive | inactive | inactive | inactive | inactive | 4.08 | 13.3 | > 100 | 7.57 | 4.72 | 12.2 | CC50 [1]: 13.8 µM; EC50 [2]: 8.75 µM; IC50 [18]: 2.65 µM; IC50 [19]: 3.46 µM; IC50 [25]: > 20 µM; IC50 [26]: 17.8 µM; IC50 [27]: 12.6 µM; IC50 [28]: 5.48 µM
3 | Nc1ncnc2c1c(-c1ccco1)cn2[C@@H]1O[C@H](CO)[C@@H](O)[C@H]1O | > 44 | > 44 | inactive | inactive | inactive | inactive | inactive | inactive | inactive | inactive | inactive | inactive | inactive | inactive | 0.05 | 36.5 | 18.3 | 0.17 | 0.03 | 0.03 | CC50 [1]: > 44 µM; EC50 [2]: > 44 µM; IC50 [25]: 0.05 µM; IC50 [26]: 0.04 µM; IC50 [27]: 0.21 µM; IC50 [28]: 0.04 µM
4 | Nc1nc(N)c2c(-c3cccs3)cn([C@@H]3O[C@H](CO)[C@@H](O)[C@H]3O)c2n1 | > 44 | 10 | inactive | inactive | inactive | inactive | inactive | inactive | inactive | inactive | inactive | inactive | inactive | inactive | > 20 | > 100 | > 100 | > 20 | > 20 | > 20 | IC50 [18]: > 20 µM; IC50 [19]: > 20 µM; IC50 [25]: > 20 µM; IC50 [26]: > 20 µM; IC50 [27]: > 20 µM; IC50 [28]: > 20 µM

— ChEMBL document CHEMBL3124843, “Synthesis, cytostatic, antimicrobial, and anti-HCV activity of 6-substituted 7-(het)aryl-7-deazapurine ribonucleosides” (J Med Chem, 2014)
